PMC7610841 (Nature, 2020)

Experiments:
GFP-Wingless [1] = experiment: Solubilisation of GFP-Wingless in serum-free S2 cell medium; assay type: cell-based, Drosophila; settings: conditioned medium from S2 cells expressing Dlp^ΔGPI-V5 added to S2 cells expressing GFP-Wingless, 12hrs, concentrated 20-fold, Western blot
GFP-Wingless [2] = experiment: Colocalisation with morphotrap-enriched GFP-Wingless in wing discs; assay type: in vivo, Drosophila; settings: n=4 (Dlp^ΔGPI-V5), n=13 (ApoL), n=10 (Hrs)
Summary of the method: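 For ApoL and Hrs, morphotrap is driven by dpp-Gal4 and the endogenous proteins are immunostained. For Dlp ΔGPI-V5, morphotrap is driven by dpp-LexA and Dlp by wg-Gal4, limited to 24 h with Gal80ts (18°C rearing, 29°C shift). Confocal imaging; colocalisation scored where domains intersect; SD; three repeats.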

Wingless = settings: ref [13],[14]; cited from earlier work

B1: Dlp^ΔGPI: secreted form of Dlp lacking its membrane anchor, amino acids 53-723 (protein)
chain: PQVAALAAPNPAGGVAGSSIIDQFSPNCSAVTHIFQARGIDAIEIPQKPSNERVLRYCESPSVGTCCTYNMETRMAMQSRQQLEGHTKDQISRMSGILGSKATKFKDIFTALLKESRTQFNSMFIRTYGVIYERNSYVFSDLFKELETYFANGRVDLLEVMDKFFNTLYQKMFTVLNTQYTFDENYMRCVSEHMKELKPFGDVPDKLSVQIKRSFVATRTYGQALTTASEVAKKVLNVRLNADCTGALTKMQHCGACKGYTEKPCTNYCVNVIKGCLHYQHEFDSEWENFAMAMDKVAERLLGSFNIVMVVEPLNIKISEAIMNFQDSGQDITNRVFQGCGRPKLKKMKRSISPKLQGVQILNARSPVEADTLDIDETLDEAIVLRERRAAEPGSQETSAQQSQEQGVGKSGNGGGGGGGNNRRQQQRRKQQQQRRKQQNNRDDNDDDDNESGGGREPILDRIVRDIRQRVKDYKKFWSNLPHSVCSNEDIASSSDVDGMCWNGHTIDRYMHSITTEHGSNPEFTGNPASTKQTAQMASQLSHLKNAIVHLRNAYNGQDVEWSEQEELPYAGSGAGSGSGSEDDEDDDEGSGLGPFEPSHKPDVERPSVDADNDDDEDAGGRGHMPTHTSRPTSGVDDKNPLIHTTHFDQDHNDLDEDHRQLDEDEDTDAG
modifications: left off: V5, C-terminal, kept
solubilisation of GFP-Wingless, added conditioned medium (GFP-Wingless [1]): A similar effect was seen
solubilisation of GFP-Wingless, added conditioned medium (GFP-Wingless [1]; listed as Dlp^ΔGPI-V5): stabilises GFP-Wingless in solution
colocalisation with morphotrap-enriched GFP-Wingless (GFP-Wingless [2]): colocalizes
binding to Wingless (Wingless): known to bind Wingless
